Experimental data published in ChEMBL document CHEMBL1131607, “Synthesis of 7-arylmorphinans. Probing the "address" requirements for selectivity at opioid delta receptors” (J Med Chem, 1998).
pIC50: −log10 of the molar value.

Columns and labels:
[1] = target: Kappa-type opioid receptor (Cavia porcellus) (UniProt P41144); assay: Antagonist activity against electrically stimulated guinea pig ileum Opioid receptor kappa 1; format: functional, tissue-based
Procedure, shortened: (§1)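 Antagonism in electrically stimulated smooth muscle, hydrochloride salts. Test ligand 100 nM preincubated for 15 min before the standard agonist: DADLE (δ) in mouse vas deferens, morphine (μ) and ethylketazocine (κ) in guinea pig ileal longitudinal muscle. IC50 ratio = agonist IC50 with test compound / control agonist IC50. Ke (nM) = [antagonist]/(IC50 ratio − 1).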

[2] = target: Mu-type opioid receptor (Cavia porcellus) (UniProt P97266); assay: Compound was tested for opioid antagonist activity in the electrically stimulated GPI preparation, against morphine (Opioid receptor mu 1); format: functional; procedure, shortened: as §1
Mus musculus [3] = organism: Mus musculus; assay: (§2) Compound was tested for opioid agonist activity in the electrically stimulated mouse vas deferens(MVD); format: functional
Procedure, shortened: (§3)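 Electrically stimulated guinea pig ileal longitudinal muscle or mouse vas deferens, hydrochloride salts. Weak agonists tested at a single 1 μM concentration, reported as percent of maximal response (±SE). Full agonists run at four to six concentrations to give a concentration-response curve compared with a standard agonist in the same tissue. IC50 = agonist concentration giving half-maximal response; a negative value means enhanced twitch amplitude.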

Cavia porcellus [4] = organism: Cavia porcellus; assay: (§4) Compound was tested for opioid agonist activity in the electrically stimulated guinea pig ileal longitudinal muscle(GPI); format: functional, Muscle tissue; procedure, shortened: as §3
[5] = target: Delta-type opioid receptor (Mus musculus) (UniProt P32300); assay: Inhibition of [D-Ala2,D-Leu5]-enkephalin (DADLE) activity in the electrically stimulated mouse vas deferens; procedure, shortened: as §1
Mus musculus [6] = organism: Mus musculus; assay: as §2; format: functional, organism-based; procedure, shortened: as §3
Cavia porcellus [7] = organism: Cavia porcellus; assay: as §4; format: functional, organism-based; details: Muscle tissue; procedure, shortened: as §3

Chain of Mu-type opioid receptor (Cavia porcellus) (P97266 whole entry): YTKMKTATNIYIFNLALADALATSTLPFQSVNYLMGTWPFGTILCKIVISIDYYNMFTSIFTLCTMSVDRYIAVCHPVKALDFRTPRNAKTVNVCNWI
Chain of Delta-type opioid receptor (Mus musculus) (P32300 whole entry): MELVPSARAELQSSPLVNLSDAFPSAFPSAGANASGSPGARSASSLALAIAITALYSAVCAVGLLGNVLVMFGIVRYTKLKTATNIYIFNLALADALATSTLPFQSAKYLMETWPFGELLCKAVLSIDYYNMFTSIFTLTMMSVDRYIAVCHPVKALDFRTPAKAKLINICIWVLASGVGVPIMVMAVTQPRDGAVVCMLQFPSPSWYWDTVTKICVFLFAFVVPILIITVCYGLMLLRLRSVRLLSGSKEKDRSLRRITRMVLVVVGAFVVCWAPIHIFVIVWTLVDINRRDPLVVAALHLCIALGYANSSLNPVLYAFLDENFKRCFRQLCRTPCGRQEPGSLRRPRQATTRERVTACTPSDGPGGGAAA
Chain of Kappa-type opioid receptor (Cavia porcellus) (P41144 whole entry): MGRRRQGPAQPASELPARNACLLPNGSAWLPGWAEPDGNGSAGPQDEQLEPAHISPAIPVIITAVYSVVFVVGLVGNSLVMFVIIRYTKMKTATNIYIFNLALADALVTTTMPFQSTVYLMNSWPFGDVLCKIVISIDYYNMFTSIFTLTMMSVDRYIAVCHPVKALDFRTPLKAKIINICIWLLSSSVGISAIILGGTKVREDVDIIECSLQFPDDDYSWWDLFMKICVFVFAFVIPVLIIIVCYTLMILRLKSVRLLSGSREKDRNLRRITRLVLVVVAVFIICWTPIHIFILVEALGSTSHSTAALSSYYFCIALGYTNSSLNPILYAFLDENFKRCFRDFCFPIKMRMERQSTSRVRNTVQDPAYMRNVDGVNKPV

SMILES	IC50 ratio [1]	IC50 ratio [2]	Max response (Mus musculus [3]) [%]	Max response (Cavia porcellus [4]) [%]	IC50 ratio [5]	pIC50 (Mus musculus [6])	Ke (Mus musculus [3]) [nM]	Ke (Cavia porcellus [4]) [nM]	pIC50 (Cavia porcellus [7])
CN1CC[C@]23c4c5ccc(O)c4O[C@H]2[C@@H](O)[C@@H](c2cccc([N+](=O)[O-])c2)CC3[C@H]1C5 (some centres not stated)	1.05	0.34	56.1	49.3	0.99				
CN1CC[C@]23c4c5ccc(O)c4O[C@H]2[C@@H](O)[C@@H](c2ccccc2)CC3[C@H]1C5 (some centres not stated)	1.9	1.85		23.2		6.75			
CC(=O)O[C@H]1[C@@H](c2ccccc2)CC2[C@H]3Cc4ccc(O)c5c4[C@@]2(CCN3C)[C@H]1O5 (some centres not stated)	1.08	0.9	34.3	24	1.02				
CN1CC[C@]23c4c5ccc(O)c4O[C@H]2C(=O)[C@@H](c2ccccc2)C[C@H]3[C@H]1C5	0.75	1.05	29.2	53.9	0.97				
O=[N+]([O-])c1cccc([C@H]2CC3[C@H]4Cc5ccc(O)c6c5[C@@]3(CCN4C3CC3)[C@@H](O6)[C@H]2O)c1 (some centres not stated)					4.17				
Oc1ccc2c3c1O[C@H]1c4[nH]c5ccccc5c4C[C@@]4(O)[C@@H](C2)N(CC2CC2)CC[C@]314 [NALTRINDOLE]							0.13	29	
CC(=O)O[C@H]1[C@@H](c2ccccc2)CC2[C@H]3Cc4ccc(O)c5c4[C@@]2(CCN3C2CC2)[C@H]1O5 (some centres not stated)			21.1		6.38				6.93
O=C1[C@@H](c2ccccc2)C[C@H]2[C@H]3Cc4ccc(O)c5c4[C@@]2(CCN3C2CC2)[C@H]1O5					17.6				
CN1CC[C@]23c4c5ccc(O)c4O[C@H]2C(=O)C(c2ccccc2)(c2ccccc2)CC3[C@H]1C5 (some centres not stated)	1.01	1.69	5.4	9.7	2.34				
Oc1ccc2c3c1O[C@H]1[C@@H](O)[C@@H](c4ccccc4)CC4[C@@H](C2)N(C2CC2)CC[C@@]341 (some centres not stated)					3.03				
CN1CC[C@]23c4c5ccc(O)c4O[C@H]2[C@@H](O)[C@@H](c2ccc(Br)cc2)CC3[C@H]1C5 (some centres not stated)	1.76	1.2	15.2	10	1.17				
